Assay results collected from several papers.
Cell line: Vero
Effect on: cell growth or viability

Structure (SMILES)	technique	time	CC50 [µM]
CC(C)(C)[C@H](NS(=O)(=O)C(F)(F)F)C(=O)N1[C@@H]2CC[C@@H](C2)[C@H]1C(=O)N[C@@H](C[C@@H]1CCNC1=O)C(=O)c1nc2ccccc2s1	–	48 h	> 50
CC(C)C[C@H](NC(=O)OCc1ccccc1)C(=O)N[C@@H](CC(C)C)C(=O)N[C@@H](CC(C)C)C(=O)C(=O)Nc1ccccc1	ATP luminescence	48 h	16
COC(=O)N[C@H](C(=O)N1C[C@H](n2cc(-c3ccccc3)nn2)C[C@H]1c1ncc(-c2ccc(-c3ccc(-c4cnc([C@@H]5C[C@@H](n6cc(-c7ccccc7)nn6)CN5C(=O)[C@@H](NC(=O)OC)C(C)C)[nH]4)cc3)cc2)[nH]1)C(C)C	–	–	> 100
COc1ccc(C[C@H](NC(=O)[C@H](C)NC(=O)CN2CCOCC2)C(=O)N[C@@H](Cc2ccccc2)C(=O)C(=O)Nc2ccccc2)cc1	ATP luminescence	48 h	71.1
Clc1ccc(C(Cn2ccnc2)OCc2csc3c(Cl)cccc23)c(Cl)c1 (stereo not drawn)	WST-1	18 h	~21.2
CC(C)(C)NC(=O)N[C@H](C(=O)N1C[C@H]2[C@@H]([C@H]1C(=O)NC(CC1CCC1)C(=O)C(N)=O)C2(C)C)C(C)(C)C (stereo partly drawn)	neutral red	48 h	> 100
CCC(CC)COC(=O)[C@H](C)N[P@](=O)(OC[C@H]1O[C@@](C#N)(c2ccc3c(N)ncnn23)[C@H](O)[C@@H]1O)Oc1ccccc1	–	–	> 13
COc1cc2ncnc(Nc3ccc(F)c(Cl)c3)c2cc1OCCCN1CCOCC1	resazurin	–	> 60
COC(=O)N[C@H](C(=O)N1C[C@@H](n2cc(C(=O)OC)nn2)C[C@H]1c1ncc(-c2ccc(-c3ccc(-c4cnc([C@@H]5C[C@H](n6cc(C(=O)OC)nn6)CN5C(=O)[C@@H](NC(=O)OC)C(C)C)[nH]4)cc3)cc2)[nH]1)C(C)C	–	–	> 100
O=C(NCc1ccc(F)cc1)c1cccc(Nc2ccc(-c3ccccc3)nn2)c1	MTS	48 h	> 100
FC(F)(F)c1cccc(Nc2nc(NCCOc3ccccc3)nc3[nH]cnc23)c1	ATP luminescence	–	> 200
CCN(CC)CCNC(=O)c1c(C)[nH]c(/C=C2\C(=O)Nc3ccc(F)cc32)c1C	resazurin	–	25
C=C(c1ccc(C(=O)O)cc1)c1cc2c(cc1C)C(C)(C)CCC2(C)C	WST-1	18 h	> 40
C#Cc1cccc(Nc2ncnc3cc(OCCOC)c(OCCOC)cc23)c1	resazurin	–	> 60
CCOC(=O)c1c(NCc2ccc(SC)cc2)c2cccc(C)c2[nH]c1=O	MTS	48 h	> 100
